Only some compounds are listed: those with a hit (about 3.4% of all), similar ones and a draw of the others.
Runt-CBFb FRET – inhibitors of RUNX1 Runt–CBFb binding, primary screen, biochemical, FRET, Cerulean-Runt, Venus-CBFb, uHTS | Runt-related transcription factor 1 (Homo sapiens) + Core-binding factor subunit beta … | Cerulean-Runt/Venus-CBFb FRET ratio 530/480, 1 h | inhibition, % at 20 µM | actives 0.46% (n = 220,000) | AID 1496, 2009;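 active = inhibition over about 50% at 20 µM in the single-dose screen, limit read from the data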;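 also: 0% = DMSO wells and 100% = excess unlabeled CBFb competitor control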
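Assay system: Cerulean-tagged RUNX1 Runt domain (FRET donor) fusion protein / Amount: 100 nM each of Venus-CBFb and Cerulean-Runt domain / Medium: Tris buffer pH 7.5 with salts and BSA / Also added: Venus-CBFb 100 nM / Schedule: 1 h complex formation plus 1 h compound treatment, room temperature / Signal: FRET fluorescence / Read-out: loss of energy transfer signal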
PHOSPHO1 block – PubChem AID 1565. Phosphoethanolamine/phosphocholine phosphatase (Homo sapiens), Q8TCT1. actives 1.1% (n = 290,000). recombinant PHOSPHO1, absorbance phosphatase assay. inhibition, % at 13.3 µM; in the data active = inhibition above about 60%
Target sequence (Q8TCT1 whole entry, looked up): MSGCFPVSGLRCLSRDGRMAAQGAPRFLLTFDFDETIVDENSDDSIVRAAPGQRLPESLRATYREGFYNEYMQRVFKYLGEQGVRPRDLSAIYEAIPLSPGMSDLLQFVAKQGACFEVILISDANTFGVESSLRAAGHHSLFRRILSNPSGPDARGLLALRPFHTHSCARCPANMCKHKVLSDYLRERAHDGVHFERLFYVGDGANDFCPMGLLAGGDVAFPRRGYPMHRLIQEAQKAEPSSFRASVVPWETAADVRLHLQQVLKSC
Wee1 stabilizer – Wee1 degradation inhibitors, primary screen, cell-based, HeLa, Wee1K328M-luciferase, luminescence; HeLa Luc-Wee1K328M stability; 100% = proteasome inhibitor MG132 effect; reporter increase, % at 5 µM; actives 1.2% (n = 220,000); AID 1321, 2008;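 active = activation above the mean of all tested compounds plus 3 SD, set per screening run, cut at about 8.8% in these data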;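 also: cells exposed to compound for 20 h before luminescence read; 0% = DMSO alone and 100% = MG132 at 30 µM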
HMGR II inh – inhibitors of E. faecalis class II HMGR, primary screen, biochemical, Enterococcus faecalis; actives 0.41% (n = 190,000); HMG-CoA reductase (Enterococcus faecalis, mvaE); AID 1066, 2008; inhibition, % at 10 µM; purified E. faecalis HMGR, NADPH absorbance 340 nm kinetic;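 active = inhibition above a set limit, the median over all tested compounds plus 3 SD, cut at about 9.5% in these data; inconclusive = no clear call, values can overlap the other calls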;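 also: enzyme runs in reverse so mevalonate oxidation gives rising NADPH absorbance; 0% = complete reaction with DMSO and 100% = background rate lacking mevalonate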
RanGTP-Imp inh – inhibitors of RanGTP-importin-beta interaction, primary screen, biochemical, FRET, CFP-Ran, YFP-importin-beta, homogeneous; Ran GTPase (GTP-bound) - importin-beta complex; cell-free CFP-Ran/YFP-importin-beta FRET ratio; inhibition, % (concentration not given with the values); actives 1.1% (n = 300,000);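 active = more than half of the replicate wells show a fall in the fluorescence ratio signal beyond about 16%, limit read from the data, passing the limit was not always enough; inconclusive = exactly half of the replicate wells pass the set limit; inactive = fewer than half of replicates pass the limit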;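 also: 0% = DMSO wells and 100% = Ran loaded with GDP instead of GTP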
Runt-SMMHC FRET – inhibitors of RUNX1 Runt–CBFb-SMMHC binding, primary screen, biochemical, FRET, Cerulean-Runt, Venus-CBFb-SMMHC, uHTS; actives 0.74% (n = 220,000); inhibition, % at 20 µM; AID 1434, 2008; Cerulean-Runt/Venus-CBFb-SMMHC FRET ratio 530/480, 1 h; Runt-related transcription factor 1 (Homo sapiens) + Core-binding factor subunit beta …;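 active = mean inhibition across duplicate retests at 20 µM reaching about 50%, limit read from the data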;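 also: 0% = DMSO wells and 100% = wells with excess untagged CBFb-SMMHC; inhibitors lower the FRET ratio by blocking Runt binding to CBFb-SMMHC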
Wee1 degr conf – Wee1 degradation inhibitors, confirmation, cell-based, HeLa, Wee1K328M-luciferase, luminescence, triplicate; activation, % at 5 µM; shares compounds with Wee1 stabilizer; AID 1410, 2008; actives 4% (n = 1,100); HeLa Luc-Wee1K328M degradation; vehicle 0%, proteasome-blocked wells 100%; in the data active = activation above about 8.9%
Starred values were filed as active, the others as inactive.

COc1ccc(/C=C/C(=O)NC(=S)N2CCN(c3ccccc3OC)CC2)cc1 was read as Runt-CBFb FRET 0.4, PHOSPHO1 block -34.9, Wee1 stabilizer 11.5*, RanGTP-Imp inh -1.3, Runt-SMMHC FRET 0.6 and Wee1 degr conf 5.2.
For COc1ccc(CCNC(=S)N2CCN(S(=O)(=O)c3ccc(C)cc3)CC2)cc1 the results were RanGTP-Imp inh -2.6.
For CCN(CC)CCn1c(SCC(=O)Nc2cccc(OC)c2)nc2c(sc3ccccc32)c1=O the results were Runt-CBFb FRET -1.4, PHOSPHO1 block -5.1, Wee1 stabilizer 11.8*, HMGR II inh -3.2, RanGTP-Imp inh -13.3, Runt-SMMHC FRET -0.2 and Wee1 degr conf 4.7.
`O=[N+]([O-])c1cccc(S(=O)(=O)Nc2nc3ccccc3nc2Nc2cccc(S(=O)(=O)N3CCCCC3)c2)c1` gave Runt-CBFb FRET -11.4, PHOSPHO1 block -1.8, Wee1 stabilizer 1.0, HMGR II inh -7.8, RanGTP-Imp inh 5.3 and Runt-SMMHC FRET -14.6.
CCOC(=O)c1ccccc1NC(=O)COc1ccccc1 was read as Runt-CBFb FRET -3.1, PHOSPHO1 block -35.8, Wee1 stabilizer 6.2, HMGR II inh -4.5, RanGTP-Imp inh -1.0 and Runt-SMMHC FRET 1.1.
Cc1ccc(NC(=O)Cn2cccc2)cc1Cl was read as Runt-CBFb FRET 1.8, PHOSPHO1 block 30.2, Wee1 stabilizer -0.5, HMGR II inh 0.9, RanGTP-Imp inh 1.4 and Runt-SMMHC FRET -7.1.
`COc1ccccc1C(=O)C1CCCN(C(=O)CSc2ccccn2)C1` (centres undefined) gave Runt-CBFb FRET 1.3, PHOSPHO1 block 31.1, Wee1 stabilizer 10.3*, HMGR II inh 2.8, RanGTP-Imp inh 3.3 and Runt-SMMHC FRET -0.7.
CS(=O)(=O)N1CCc2cc(C(=O)NC3CC3)ccc21 was read as Runt-CBFb FRET 1.1, PHOSPHO1 block 19.9, Wee1 stabilizer 14.1*, HMGR II inh -0.5, RanGTP-Imp inh -1.0, Runt-SMMHC FRET 0.9 and Wee1 degr conf 3.3.
`CC(=O)Nc1ccc(N2CCCCC2)cc1` gave Runt-CBFb FRET 2.2, PHOSPHO1 block 26.7, Wee1 stabilizer 11.9*, HMGR II inh -0.1, RanGTP-Imp inh -1.2, Runt-SMMHC FRET -1.1 and Wee1 degr conf 2.0.
Screening O=C(CNC(=S)N(Cc1ccccc1F)C1CCCCC1)NCCN1CCOCC1 returned Runt-CBFb FRET -2.4, PHOSPHO1 block 16.2, Wee1 stabilizer 0.7, HMGR II inh -5.0, RanGTP-Imp inh -1.8 and Runt-SMMHC FRET 0.4.
`CCCCN1C(=O)/C(=C2/Sc3ccc(OC)cc3N2CC)SC1=S` gave PHOSPHO1 block 13.9 and RanGTP-Imp inh 23.3*.
CCN(CC)C(=O)c1c(-c2ccccc2)oc2ccc(OC)cc12 was read as Runt-CBFb FRET -4.5, PHOSPHO1 block -7.4, Wee1 stabilizer 17.0*, HMGR II inh 0.9, RanGTP-Imp inh -1.1, Runt-SMMHC FRET 2.1 and Wee1 degr conf 0.3.
`COc1cccc(CC2(CO)CCN(Cc3ccc(NC(C)=O)cc3)CC2)c1` gave Runt-CBFb FRET -0.5, PHOSPHO1 block 56.0, Wee1 stabilizer 21.6*, HMGR II inh -0.2, RanGTP-Imp inh -0.3, Runt-SMMHC FRET 0.4 and Wee1 degr conf -1.9.
Cc1cc(C)n(-c2ccc(C(=O)Nc3cc(C(F)(F)F)ccc3N3CCOCC3)cc2)n1 was read as Runt-CBFb FRET -3.7, PHOSPHO1 block 11.5, Wee1 stabilizer 13.3*, HMGR II inh -7.2, RanGTP-Imp inh -2.0, Runt-SMMHC FRET -2.3 and Wee1 degr conf 0.1.
CC(C)C(OC(=O)Cn1nnc2ccccc21)C(=O)NC1CCCC1 (centres undefined) was read as PHOSPHO1 block 35.1 and RanGTP-Imp inh 2.1.
Screening COc1cc(/C=N/NC(=O)c2cc(C3CC3)[nH]n2)ccc1O returned Runt-CBFb FRET 3.4, PHOSPHO1 block -11.1, Wee1 stabilizer 11.7*, RanGTP-Imp inh -1.5, Runt-SMMHC FRET 0.5 and Wee1 degr conf -0.7.
Screening COC(=O)Cn1c(=O)c(C(=O)CCl)c(N)n(Cc2ccccc2)c1=O returned Runt-CBFb FRET 0.9, PHOSPHO1 block 18.8, Wee1 stabilizer -2.5, RanGTP-Imp inh -0.2 and Runt-SMMHC FRET 3.1.
Screening COc1ccccc1NC(=O)Cc1ccsc1 returned PHOSPHO1 block 9.8 and RanGTP-Imp inh -1.6.
CC(=O)c1ccc(NC(=S)NCCc2ccc(S(N)(=O)=O)cc2)cc1 was read as Runt-CBFb FRET 3.9, PHOSPHO1 block 4.5, Wee1 stabilizer 27.3*, HMGR II inh -1.7, RanGTP-Imp inh 4.8, Runt-SMMHC FRET 2.8 and Wee1 degr conf 1.6.
Screening CCOc1ccc(NC(=S)NC(=O)c2cnn(CC)c2)c([N+](=O)[O-])c1 returned RanGTP-Imp inh 1.7.
`N#CCCn1c(O)c(N=NC(=O)CNC(=O)c2cccs2)c2ccccc21` gave Runt-CBFb FRET 0.1, PHOSPHO1 block 41.8, Wee1 stabilizer 15.3*, RanGTP-Imp inh 0.7, Runt-SMMHC FRET 4.0 and Wee1 degr conf -0.5.
Screening CCCCSc1nnc2n(CCc3ccccc3)c(=O)c3c4c(sc3n12)COC(C)(C)C4 returned Runt-CBFb FRET -4.5, PHOSPHO1 block -5.8, Wee1 stabilizer -1.5, HMGR II inh -5.3, RanGTP-Imp inh 3.0 and Runt-SMMHC FRET 1.6.
For CCN(CC)S(=O)(=O)c1cc(C(=O)N(C)CC(=O)Nc2ccc(Cl)cc2)ccc1Cl the results were Runt-CBFb FRET -2.4, PHOSPHO1 block -6.7, Wee1 stabilizer 11.8*, HMGR II inh -0.8, RanGTP-Imp inh 1.4, Runt-SMMHC FRET 5.8 and Wee1 degr conf 0.1.
`CSCCC(NS(=O)(=O)c1ccc(C)cc1)C(=O)NNC(=O)c1csc(N2CCOCC2)n1` (centres undefined) gave PHOSPHO1 block 12.3 and RanGTP-Imp inh 0.7.

Bioassay records: PubChem, several laboratories
